Activity calls are given as the source filed them.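 Rule for the calls, unless noted: active = NADPH fluorescence slope more negative than the mean of all samples by about 3 SD, 99.7% confidence; inactive = the rest.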
Key:
[1] = inhibitors of TNFa-induced NFkB p65 translocation, primary screen, imaging, HUVEC, MLSMR starter and 10KST1 sets (AID 438;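 active = inhibition above 20% together with a positive visual image hit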;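 note: compound added about 3h40 before a 20 min TNFalpha stimulation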;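 for inhibition: signal is the nuclear over cytoplasmic p65 intensity ratio per well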); conditions: HUVEC TNFa-induced p65 nuclear translocation; cell count: measured here: nuclei count (cytotoxicity indicator), at 2.08 µM; inhibition: at 2 µM, stronger effect = higher value, 0% TNFa-plus-vehicle, 100% no-TNFa wells
[2] = reduction of polyQ htt aggregates in cells – imaging, exon1htt(103Q)mCFP cells, high-content imaging, primary screen (AID 483;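 active = visual image review flags a hit and inhibition of aggregation exceeds 20%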;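 note: compound exposure lasted 3 days before fixation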;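 for nuclei count: percent of the per-plate median nuclei count of sample wells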); conditions: exon1htt(103Q)mCFP cell line, aggregate imaging, at 2 µM; inhibition of aggregation: stronger effect = higher value; nuclei count: measured here: cell count, toxicity
[3] = endothelial E-selectin expression blockers – imaging, HUVEC, immunofluorescence, MLSMR starter and 10KST1 sets, primary screen (AID 487;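 active = visually confirmed hit in the image check and inhibition above 20%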;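 for inhibition: signal is fraction of cell area covered by stained E-selectin grains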;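 for nuclei count: 100% = median nuclei count of all wells on the same plate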); conditions: HUVEC TNFalpha-induced E-selectin immunofluorescence imaging, at 2 µM; inhibition: stronger effect = higher value; nuclei count: measured here: cell number, toxicity
[4] = target: Voltage-gated potassium channel subunit beta-2 (Rattus norvegicus) (UniProt P62483); assay: inhibitors of rat Kvbeta2 reductase activity – biochemical, NADPH fluorescence, primary screen (AID 622;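 active = fluorescence slope higher than the sample average by over 3 SD, cut at about -0.22 in these data, passing the limit was not always enough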;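 note: slope of raw intensity against log time taken from 70 to 1610 s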); conditions: recombinant KvBeta, 4-cyanobenzaldehyde reduction, at 10 µM, stronger effect = higher value
Voltage-gated potassium channel subunit beta-2 (Rattus norvegicus), sequence (P62483 whole entry, looked up): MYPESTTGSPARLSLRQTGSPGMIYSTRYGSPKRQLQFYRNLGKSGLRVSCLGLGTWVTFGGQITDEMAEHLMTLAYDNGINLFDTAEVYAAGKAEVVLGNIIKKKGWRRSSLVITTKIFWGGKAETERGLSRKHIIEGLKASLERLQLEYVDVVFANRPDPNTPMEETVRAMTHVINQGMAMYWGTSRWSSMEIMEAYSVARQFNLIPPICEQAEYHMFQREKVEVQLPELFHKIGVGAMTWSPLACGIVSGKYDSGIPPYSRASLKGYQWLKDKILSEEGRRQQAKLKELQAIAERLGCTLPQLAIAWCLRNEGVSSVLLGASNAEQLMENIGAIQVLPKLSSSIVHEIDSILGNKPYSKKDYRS

[5] = target: Voltage-gated potassium channel subunit beta-2 (Rattus norvegicus) (UniProt P62483); assay: enhancers of rat Kvbeta2 NADPH turnover – biochemical, NADPH fluorescence, primary screen (AID 623); conditions: Recombinant KvBeta, NADPH fluorescence decrease slope, 10 min; at 10 µM; stronger effect = lower value;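 note: fluorescence intensity change per second fitted from 20 to 320 s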
[6] = target: Muscarinic acetylcholine receptor M4 (Homo sapiens) (UniProt P08173); assay: M4-linked GIRK flux change, two-sided – cell-based, HEK293 M4/GIRK, thallium flux, BTC-AM, M4 allosteric agonist project, primary screen (AID 625;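 active = fluorescence slope after compound addition differing from the mean of all tested samples at 99.7% confidence, mostly higher but some lower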;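 note: thallium influx through GIRK channels coupled to M4 in HEK293 cells with BTC-AM dye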); conditions: at 10 µM, actives lie on both sides
Muscarinic acetylcholine receptor M4 (Homo sapiens), sequence (P08173 whole entry, looked up): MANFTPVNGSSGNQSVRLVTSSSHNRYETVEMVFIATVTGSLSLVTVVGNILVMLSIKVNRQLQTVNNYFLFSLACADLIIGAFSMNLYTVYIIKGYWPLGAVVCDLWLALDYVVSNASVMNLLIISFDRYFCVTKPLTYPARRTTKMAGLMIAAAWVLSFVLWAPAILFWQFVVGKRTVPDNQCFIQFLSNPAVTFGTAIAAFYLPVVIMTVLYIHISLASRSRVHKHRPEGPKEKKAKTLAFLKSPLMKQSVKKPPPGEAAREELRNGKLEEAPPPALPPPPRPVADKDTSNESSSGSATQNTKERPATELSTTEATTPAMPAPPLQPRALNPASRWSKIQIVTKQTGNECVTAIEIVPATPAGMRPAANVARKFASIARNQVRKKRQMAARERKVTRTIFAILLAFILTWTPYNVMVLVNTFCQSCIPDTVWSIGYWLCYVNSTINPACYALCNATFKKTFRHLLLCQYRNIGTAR
In short: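 Material – HEK293 cells with M4 receptor and GIRK channels · Buffer or medium – pH 7.3 thallium assay buffer · Doses – one dose, 10 µM final · Timing – cells overnight at 37 °C, BTC-AM loading 1 h, reads 2 min total · Measured by – kinetic fluorescence with BTC-AM dye · Controls – carbachol and DMSO controls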

[7] = blockers of RIG-like receptor reporter activation – cell-based, Sendai virus stimulus, luciferase, 10K MLSCN set, TLR/RLR signaling modifier project, primary screen (AID 602276;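 active = inhibition at or above 50% at 10 µM; inactive = inhibition below 50%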;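 note: firefly luciferase from ISG56 promoter only with Renilla not read in this screen; 0% = Sendai virus plus DMSO and 100% = medium plus DMSO without virus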); conditions: HEK293 RL24 IRF3 luciferase reporter, at 10 µM, stronger effect = higher value
[8] = TLR3 IRF3 reporter activation blockers – cell-based, poly I:C stimulus, luciferase, 10K MLSCN set, primary screen (AID 602277;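 active = inhibition of the reporter signal at or above 50%; inactive = inhibition below 50%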); conditions: HEK293-TLR3 RL24 IRF3 luciferase reporter, at 10 µM, stronger effect = higher value

Structure (SMILES)	cell count [1]	inhibition [1]	inhibition of aggregation [2]	nuclei count [2] [%]	inhibition [3]	nuclei count [3] [%]	fluorescence slope [4]	NADPH fluorescence slope [5]	fluorescence slope [6]	inhibition [7]	inhibition [8]
COc1cccc(OC)c1C(=O)N1CCN(S(=O)(=O)c2ccccc2)CC1	437	1.4% (inactive)	-1.7% (inactive)	105	-13.1% (inactive)	102	-0.531 (inactive)	-6.4e-05 (inactive)	0.00446 (inactive)	-2.45% (inactive)	19.4% (inactive)
CC1CN(c2c3c(nc4ncnn24)CCCC3)CC(C)O1 (stereo not drawn)	752	0% (inactive)	-14.4% (inactive)	99.9	-31.5% (inactive)	106	-0.481 (inactive)	3.1e-05 (inactive)	0.00504 (inactive)	14.7% (inactive)	21.5% (inactive)
Cc1csc2nc3ccccc3c(=O)n12	270	3.9% (inactive)	-14.2% (inactive)	97.6	-48% (inactive)	119	-0.579 (inactive)	-1.2e-05 (inactive)	0.00358 (inactive)	4.9% (inactive)	-6.37% (inactive)
CCOC(=O)C1=C(Cn2cnc3ccccc32)NC(=O)NC1c1cc(C)ccc1C (stereo not drawn)	562	-10.3% (inactive)	-15.4% (inactive)	106	0.3% (inactive)	104	-0.461 (inactive)	-1.9e-05 (inactive)	0.00427 (inactive)	27.2% (inactive)	19% (inactive)
Cc1ccc(NC(=O)CNc2cccc(C)c2C)c(C)c1	505	2.5% (inactive)	-48.7% (inactive)	12.5	-54.3% (inactive)	107	-0.517 (inactive)	-7.1e-05 (inactive)	0.00498 (inactive)	5.56% (inactive)	-4.35% (inactive)
Cc1cc(C)cc(OCCCC(=O)O)c1	254	9.4% (inactive)	12.3% (inactive)	118	-45% (inactive)	94.2	-0.531 (inactive)	-4.2e-05 (inactive)	0.00463 (inactive)	-0.0954% (inactive)	17.4% (inactive)
COc1cc(OC)c(C(=O)Nc2ncn[nH]2)cc1OC	667	-1.1% (inactive)	-12% (inactive)	107	-95.9% (inactive)	108	-0.537 (inactive)	-0.000156 (inactive)	0.00435 (inactive)	17.7% (inactive)	19.5% (inactive)
O=C(C1CC2CCC1C2)N1CCN(Cc2ccc3c(c2)OCO3)CC1 (stereo not drawn)	408	6.8% (inactive)	17.4% (inactive)	124	-90.8% (inactive)	116	-0.579 (inactive)	-2.2e-05 (inactive)	0.00565 (inactive)	13.2% (inactive)	19.3% (inactive)

Reference: PubChem BioAssay
